# Active and inactive are the calls of the source. No cut-off for these calls is given here.
# Legend:
# Cryptococcus neoformans [1] = assay: Induction of cell membrane permeabilization in Cryptococcus neoformans var. grubii assessed as release of metabolites at 0.5 mM after 2 hrs by […] cell NMR spectroscopy; format: functional, organism-based
# Cryptococcus neoformans [2] = assay: Induction of cell death in Cryptococcus neoformans var. grubii at 0.5 mM after 2 hrs by […] cell NMR spectroscopy; format: functional, organism-based
# Cryptococcus neoformans [3] = assay: Induction of cell membrane permeabilization in Cryptococcus neoformans var. grubii at 0.5 mM after 2 hrs by […] cell NMR spectroscopy; format: functional, organism-based
# Escherichia coli [4] = assay: Induction of bacteriolysis in Escherichia coli DH5[alpha] assessed as induction of morphological changes at 100 uM by scanning electron microscopy; format: functional, organism-based
# Cryptococcus neoformans [5] = assay: Induction of cell membrane permeabilization in Cryptococcus neoformans var. grubii at 0.5 mM by […] cell NMR spectroscopy; format: functional, organism-based
# Lipid bilayer [6] = assay: Induction of cell permeabilization in calcein-entrapped 3:1 DOPE/DOPG large unilamellar vesicles at 30 uM by calcein leakage assay
# Summary of the method: (§1)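 LUVs of DOPE/DOPG 3:1 loaded with 70 mM calcein in 10 mM Tris pH 7.4, extruded through 100-nm filters, free dye removed by spin column. Liposomes at 20 µM in 10 mM Tris, 100 mM NaCl pH 7.4, 298K. Peptide added stepwise; emission at 520 nm read 5 min after each addition. Leakage = (F−Fo)/(FT−Fo)×100, with 0.1% Triton X-100 as FT; triplicates.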
# [7] = Binding affinity to SDS micelle in presence of MnCl2 by PRE NMR spectroscopy
# Escherichia coli [8] = assay: Antimicrobial activity against Escherichia coli DH5[alpha] incubated for 4 hrs by microdilution broth assay; format: functional
# Summary of the method: (§2)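 Bacteria grown in nutrient broth at 310K. Mid-log cells washed thrice and resuspended in 10 mM phosphate buffer pH 7.4 at 10^5 CFU/mL. Exposed to peptide 1–100 µM for 4 h at 310K, then medium added and grown overnight with shaking. Growth read at A630, normalized to 10 µM polymyxin B control. MIC90% is the concentration giving 90% growth inhibition; triplicates.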
# HEK293 [9] = assay: Toxicity in HEK293 cells assessed as reduction in cell viability at 2 to 100 uM incubated for 24 hrs by MTT assay; format: cell-based; settings: human, hek293, 24 h
# Summary of the method: (§3)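 HEK-293 cells kept in DMEM with 10% FBS and 1% penicillin/streptomycin, 310K, 5% CO2. Seeded at 10^4 cells/well and grown overnight, then exposed to peptide 0–100 µM for 24 h. MTT at 0.3 mg/mL for 3 h, formazan dissolved in DMSO, read at 570 nm; triplicates.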
# [10] = Binding affinity to d25-SDS micelles by 1H NMR spectroscopy
# Pseudomonas aeruginosa = assay: Antimicrobial activity against Pseudomonas aeruginosa incubated for 4 hrs by microdilution broth assay; format: functional; summary of the method: as §2
# [11] = Binding affinity to SDS by circular dichroism spectroscopy
# Summary of the method: (§4)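 Far-UV CD, 250–190 nm, 1-mm quartz cuvette, 100 nm/min, 0.5 nm interval, 3 scans averaged, 298K. Peptide at 25 µM final in deionized water or with 30 mM SDS or DPC micelles.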
# Lipid bilayer [12] = assay: Induction of cell permeabilization in calcein-entrapped 3:1 DOPE/DOPG large unilamellar vesicles by calcein leakage assay; summary of the method: as §1
# [13] = Hemolytic activity in human erythrocytes assessed as heme release at 1 to 200 uM after 4 hrs by; format: ADME, cell-based, Erythrocyte; settings: read-out: Activity
# Summary of the method: (§5)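 Fresh EDTA-anticoagulated human blood; erythrocytes washed thrice in PBS pH 7.4, 2×10^8 cells/mL, mixed with equal volume of peptide up to 200 µM, shaken at 310K for 1 h and 4 h. Supernatant absorbance at 414 nm measured, normalized to 2% Triton X-100 as 100% lysis; triplicates.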
# Escherichia coli [14] = assay: Induction of bacteriolysis in Escherichia coli DH5[alpha] assessed as induction of dents and membrane blebbing at 1 times MIC90 by scanning electron microscopy; format: functional, organism-based
# [15] = Binding affinity to DPC micelle in presence of MnCl2 by PRE NMR spectroscopy
# Cryptococcus neoformans [16] = assay: Induction of cell membrane permeabilization in Cryptococcus neoformans var. grubii assessed as release of metabolites at 0.5 mM by […] cell NMR spectroscopy; format: functional, organism-based
# Erythrocyte = assay: Hemolytic activity in human erythrocytes at 1 to 200 uM after 4 hrs by; format: ADME, cell-based; summary of the method: as §5
# Cryptococcus neoformans [17] = assay: Antimicrobial activity against Cryptococcus neoformans var. grubii assessed as induction of microbial killing in presence of 150 mM NaCl measured after overnight recovery by microdilution broth assay; format: functional
# Summary of the method: (§6)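 Washed mid-log cells in 10 mM phosphate buffer pH 7.4 with 150 mM NaCl, 10^5 CFU/mL; C. albicans grown in YPDU. Peptide 1–100 µM, 4 h at 301K, then medium added and grown overnight with shaking; A630 read. Polymyxin B 10 µM positive control; percent killing reported as MIC50%; triplicates.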
# Cryptococcus neoformans [18] = assay: Antimicrobial activity against Cryptococcus neoformans var. grubii incubated for 4 hrs by microdilution broth assay; format: functional
# Summary of the method: as §2, with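 “Yeasts” for “Bacteria”, “YPDU” for “nutrient broth”, “301K.” for “310K.”, “301K,” for “310K,”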
# Escherichia coli [19] = assay: Induction of bacteriolysis in Escherichia coli DH5[alpha] assessed as induction of distorted cell morphology at 1 times MIC90 by scanning electron microscopy; format: functional, organism-based
# Klebsiella pneumoniae = assay: Antimicrobial activity against Klebsiella pneumoniae incubated for 4 hrs by microdilution broth assay; format: functional; summary of the method: as §2
# Salmonella typhi = assay: Antimicrobial activity against Salmonella typhi Ty2 incubated for 4 hrs by microdilution broth assay; format: functional, Salmonella enterica subsp. enterica serovar Typhi str. Ty2; settings: Salmonella enterica
# [20] = Binding affinity to DPC micelle by circular dichroism spectroscopy; summary of the method: as §4
# Escherichia coli [21] = assay: Induction of bacteriolysis in Escherichia coli DH5[alpha] assessed as induction of cell wall shrinkage at 1 to 5 times MIC90 by scanning electron microscopy; format: functional, organism-based
# Cryptococcus neoformans [22] = assay: Induction of cell death in Cryptococcus neoformans var. grubii at 0.5 mM after 1 hr by […] cell NMR spectroscopy; format: functional, organism-based
# Staphylococcus aureus = assay: Antimicrobial activity against Staphylococcus aureus incubated for 4 hrs by microdilution broth assay; format: functional; summary of the method: as §2
# Escherichia coli [23] = assay: Induction of bacteriolysis in Escherichia coli DH5[alpha] assessed as induction of intracellular material leakage at 1 to 5 times MIC90 by scanning electron microscopy; format: functional, organism-based
# Lipid bilayer [24] = assay: Induction of cell permeabilization in calcein-entrapped 3:1 DOPE/DOPG large unilamellar vesicles at 1 to 50 uM by calcein leakage assay; summary of the method: as §1
# HEK293 [25] = assay: Toxicity in HEK293 cells assessed as reduction in cell viability at =>100 uM incubated for 24 hrs by MTT assay; format: cell-based; settings: human, hek293, 24 h; summary of the method: as §3
# Escherichia coli [26] = assay: Induction of bacteriolysis in Escherichia coli DH5[alpha] assessed as induction of non-uniform cell debris with leaked intracellular material at 5 times MIC90 by scanning electron microscopy; format: functional, organism-based
# Candida albicans [27] = assay: Antimicrobial activity against Candida albicans assessed as induction of microbial killing in presence of 150 mM NaCl measured after overnight recovery by microdilution broth assay; format: functional; summary of the method: as §6
# Candida albicans [28] = assay: Antimicrobial activity against Candida albicans incubated for 4 hrs by microdilution broth assay; format: functional
# Summary of the method: as §2, with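 “Yeasts” for “Bacteria”, “YPDU” for “nutrient broth”, “301K.” for “310K.”, “301K,” for “310K,”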
# Lipid bilayer [29] = assay: Induction of cell permeabilization in calcein-entrapped 3:1 DOPE/DOPG large unilamellar vesicles at 50 uM measured over period of 7200 secs by calcein leakage assay
# Summary of the method: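 Calcein-loaded 3:1 DOPE/DOPG LUVs, 20 µM in 10 mM Tris, 100 mM NaCl pH 7.4, exposed to 50 µM peptide. Emission at 520 nm followed over time at 298K, with a liposome-only control monitored for 2 h.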
Substance,Activity (Cryptococcus neoformans [5]),Activity (Lipid bilayer [6]) [%],Activity [7],MIC90 (Escherichia coli [8]) [µM],Activity (HEK293 [9]),Activity [10],MIC90 (Pseudomonas aeruginosa) [µM],Activity [11],Activity (Lipid bilayer [12]),"hemolysis at 4 h, up to 200 µM [13] [%]",Activity (Escherichia coli [14]),Activity [15],Activity (Cryptococcus neoformans [16]),Activity (Erythrocyte),MIC50 (Cryptococcus neoformans [17]) [µM],MIC90 (Cryptococcus neoformans [18]) [µM],Activity (Escherichia coli [19]),MIC90 (Klebsiella pneumoniae) [µM],MIC90 (Salmonella typhi) [µM],Activity [20],other results
H-LKLLRKL-OH,–,–,–,–,–,–,–,–,–,–,–,–,–,–,–,–,–,–,–,–,Activity (Cryptococcus neoformans [1]): inactive; Activity (Cryptococcus neoformans [2]): inactive; Activity (Cryptococcus neoformans [3]): inactive; Activity (Escherichia coli [4]): inactive
H-LKWLKKL-NH2,Active,27,Active,50,Non-Toxic,Active,50,inactive,Dose-dependent effect,< 10,Active,inactive,Active,Non-Toxic,50,25,Active,50,15,inactive,Activity (Escherichia coli [21]): Active; Activity (Cryptococcus neoformans [22]): Active; MIC90 (Staphylococcus aureus): 50 µM; Activity (Escherichia coli [23]): Active; Activity (Lipid bilayer [24]): 37%; Activity (HEK293 [25]): < 10%; Activity (Escherichia coli [26]): Active; MIC50 (Candida albicans [27]): 50 µM; MIC90 (Candida albicans [28]): 50 µM
H-LRWLRRL-NH2,Active,45,inactive,10,Non-Toxic,Active,10,inactive,Dose-dependent effect,< 10,Active,inactive,Active,Non-Toxic,25,15,Active,15,7.5,inactive,Activity (Escherichia coli [21]): Active; Activity (Cryptococcus neoformans [22]): Active; MIC90 (Staphylococcus aureus): 50 µM; Activity (Escherichia coli [23]): Active; Activity (Lipid bilayer [24]): 57%; Activity (Lipid bilayer [29]): Active; Activity (HEK293 [25]): < 10%; Activity (Escherichia coli [26]): Active; MIC50 (Candida albicans [27]): 25 µM; MIC90 (Candida albicans [28]): 50 µM
